Columns and labels:
Mus musculus [1] = assay: Antitumor activity against P388 leukemia in mice at a dose of 80 mg/kg administered intraperitoneally for 5 days; format: functional, organism-based; set-up: dose 80 mg/kg
In short: (§1)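 CDF1 hybrid male or female mice, 10 per group, were inoculated ip on day 0 with 10^6 viable P388 leukemia cells. Drug in distilled water was given ip (0.1 mL/10 g body weight) daily on days 1-5, with vehicle, 5-fluorouracil and BD 84 controls given the same way. T/C = median survival of treated/controls × 100; T/C > 128% counted as significant.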

Mus musculus [2] = assay: Antitumor activity against P388 leukemia in mice at a dose of 5 mg/kg administered intraperitoneally for 5 days; format: functional; conditions: route intraperitoneal; in short: as §1
Calf thymus DNA = assay: Apparent DNA affinity constant; format: nucleic-acid assay; conditions: Bos taurus
In short: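 Apparent DNA affinity constant was measured by competition with ethidium bromide. Buffer was 20 mM Na2HPO4/NaH2PO4, 0.1 M NaCl, 1 mM EDTA, pH 7.4, with calf thymus DNA at 10 μg/mL. Values are given in 10^6 M⁻¹.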

Mus musculus [3] = assay: Antitumor activity against P388 leukemia in mice at a dose of 40 mg/kg administered intraperitoneally for 5 days; format: functional; in short: as §1
Mus musculus [4] = assay: Antitumor activity against P388 leukemia in mice at a dose of 20 mg/kg administered intraperitoneally for 5 days; format: functional; conditions: route intraperitoneal
In short: (§2)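 CDF1 hybrid male or female mice, 10 per group, were inoculated ip with 10^6 viable P388 cells on day 0. Drugs in distilled water were given ip (0.1 mL/10 g body weight) daily D1-5. Vehicle, 5-fluorouracil and BD 84 were given the same way. T/C = median survival day of treated / controls × 100; T/C > 128% was significant; cures counted at D60.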

Mus musculus [5] = assay: Antitumor activity against P388 leukemia in mice at a dose of 10 mg/kg administered intraperitoneally for 5 days; format: functional; conditions: route intraperitoneal; in short: as §2
L1210 = assay: Ability to reduce the cell count to 50% in L1210 culture cells; format: functional; conditions: Mus musculus, read-out: ID50 (the source's name)
In short: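 L1210 cells in exponential growth in RPMI 1640 with 2 mM glutamine, penicillin/streptomycin and 10% FCS, 37 °C, 5% CO2. Drugs dissolved in distilled water were added to cells at 0.8 × 10^5 cells/mL for 48 h, then cells were counted. ID50 is the concentration halving cell proliferation versus controls, from regression of dose-response data; mean of two independent experiments.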

Mus musculus [6] = assay: Antitumor activity against P388 leukemia in mice at a dose of 2.5 mg/kg administered intraperitoneally for 5 days; format: functional; conditions: route intraperitoneal; in short: as §2
Mus musculus [7] = assay: Antitumor activity against P388 leukemia in mice at a dose of 10 mg/kg administered intraperitoneally for 5 days; It is nontoxic at this dose; format: functional; conditions: route intraperitoneal; in short: as §2
Mus musculus [8] = assay: Antitumor activity against P388 leukemia in mice at a dose of 40 mg/kg administered intraperitoneally for 5 days; Nontoxic at this dose; format: functional; conditions: route intraperitoneal; in short: as §1
Mus musculus [9] = assay: Antitumor activity against P388 leukemia in mice at a dose of 12 mg/kg administered intraperitoneally for 5 days; format: functional; conditions: route intraperitoneal; in short: as §2
Mus musculus [10] = assay: Antitumor activity against P388 leukemia in mice at a dose of 24 mg/kg administered intraperitoneally for 5 days; format: functional; conditions: route intraperitoneal; in short: as §1
Mus musculus [11] = assay: Antitumor activity against P388 leukemia in mice at a dose of 6 mg/kg administered intraperitoneally for 5 days; format: functional; conditions: route intraperitoneal; in short: as §1
Mus musculus [12] = assay: (§3) Antitumor activity against P388 leukemia in mice at a dose of 50 mg/kg administered intraperitoneally for 5 days; format: functional; conditions: route intraperitoneal; in short: as §1
Mus musculus [13] = assay: Antitumor activity against P388 leukemia in mice at a dose of 100 mg/kg administered intraperitoneally for 5 days; format: functional, organism-based; set-up: dose 100 mg/kg; in short: as §2
Mus musculus [14] = assay: Antitumor activity against P388 leukemia in mice at a dose of 40 mg/kg administered intraperitoneally; format: functional, organism-based; set-up: dose 40 mg/kg
Mus musculus [15] = assay: as §3; format: functional, organism-based; set-up: dose 50 mg/kg; in short: as §1

CCN(CC)CCCNc1ncc(C)c2c1c1cc(OC)ccc1n2C
T/C (Mus musculus [1]): Toxic | T/C (Mus musculus [2]): 107% | K aff (Calf thymus DNA): 250000 M⁻¹ | T/C (Mus musculus [3]; route intraperitoneal): 115% | T/C (Mus musculus [4]): 125% | T/C (Mus musculus [5]): 115% | IC50 (L1210): 100 nM

CN(C)CCCNc1[nH]ccc2nc3ccc(O)cc3c1-2
T/C (Mus musculus [2]): 102% | K aff (Calf thymus DNA): 70000 M⁻¹ | T/C (Mus musculus [6]): 111% | T/C (Mus musculus [7]): 115% | IC50 (L1210): 11200 nM

COc1ccc2c(c1)c1c(NCCCN(C)C)ncc(C)c1n2C
T/C (Mus musculus [2]): 134% | K aff (Calf thymus DNA): 360000 M⁻¹ | T/C (Mus musculus [3]): Toxic | T/C (Mus musculus [4]): 150% | T/C (Mus musculus [5]): 160% | IC50 (L1210): 130 nM

CCN(CC)CCCCNc1ncc(C)c2c1c1cc(O)ccc1n2C
K aff (Calf thymus DNA): 350000 M⁻¹ | IC50 (L1210): 310 nM

CCN(CC)CCNc1ncc(C)c2c1c1cc(O)ccc1n2C
T/C (Mus musculus [2]): 142% | T/C (Mus musculus [8]): 137% | K aff (Calf thymus DNA): 110000 M⁻¹ | T/C (Mus musculus [4]): 182% | T/C (Mus musculus [5]): 153% | IC50 (L1210): 150 nM

CCN(CC)CCCNc1ncc(C)c2c1c1ccccc1n2C
T/C (Mus musculus [9]): 110% | T/C (Mus musculus [10]): 118% | T/C (Mus musculus [11]): 105% | K aff (Calf thymus DNA): 160000 M⁻¹ | T/C (Mus musculus [12]): 131% | T/C (Mus musculus [13]): Toxic | IC50 (L1210): 720 nM

COc1ccc2c(c1)c1c(NCCCN3CCCC3)ncc(C)c1n2C
K aff (Calf thymus DNA): 300000 M⁻¹ | IC50 (L1210): 500 nM

CCNCCCNc1[nH]cc(C)c2nc3ccc(OC)cc3c1-2
T/C (Mus musculus [2]): 119% | T/C (Mus musculus [14]): Toxic | K aff (Calf thymus DNA): 220000 M⁻¹ | T/C (Mus musculus [4]): 107% | T/C (Mus musculus [5]): 119% | IC50 (L1210): 1200 nM

Cc1c[nH]c(NCCCN(C)C)c2c3ccccc3nc1-2
T/C (Mus musculus [15]): Toxic | K aff (Calf thymus DNA): 130000 M⁻¹ | T/C (Mus musculus [5]): 129% | IC50 (L1210): 160 nM

Cc1cnc(NCC(C)CN(C)C)c2c3cc(O)ccc3n(C)c12 (configuration not stated)
K aff (Calf thymus DNA): 140000 M⁻¹ | IC50 (L1210): 10 nM

Source: ChEMBL document CHEMBL1124035, “1-Amino-substituted 4-methyl-5H-pyrido[4,3-b]indoles (gamma-carbolines) as tricyclic analogues of ellipticines: a new class of antineoplastic agents” (1988)
